Measured values: ChEMBL document CHEMBL5154797 (Eur J Med Chem, 2022)
pEC50, pKd: −log10 of the molar value. Calls of active or inactive are those of the source. No cut-off for these calls is given here.

Columns and labels:
[1] = Cytotoxicity against golden hamster BSR cells assessed as reduction in cell viability incubated for 24 hrs by microplate luminometer method; format: toxicity, cell-based, Mesocricetus auratus; conditions: for CC50 at 24 h: BSR cells; for CC50: bsr, 24 h
In short: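 BSR cells given serial dilutions from 200 μM, with medium in place of virus. After 24 h at 37 °C, viability was read by luminometer and CC50 calculated.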

Huh-7 = assay: Cytotoxicity against human HuH-7 cells assessed as reduction in cell viability incubated for 24 hrs by microplate reader assay; format: functional
[2] = Selectivity index, ratio of CC50 for cytotoxicity against human Huh7 cells to EC50 for antiviral activity against S-protein based pseudotyped SARS-CoV-2 infected in Huh7 cells; format: functional
SARS-CoV-2 = assay: Antiviral activity against S-protein based pseudotyped SARS-CoV-2 infected in Huh7 cells measured after 24 hrs by bright-Glo luciferase assay; format: functional, organism-based; conditions: Severe acute respiratory syndrome coronavirus 2, Huh-7, 24 h
In short: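 Serial dilutions from 200 μM were held with pseudotyped SARS-CoV-2 (1.3 × 10^4 TCID50) at 37 °C for 1 h, then mixed with Huh7 cells (2000 cells/well) and incubated 24 h. EC50 was calculated from bioluminescence intensity.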

Lyssavirus rabies [3] = assay: Antirabies activity against rabies CVS infected in golden hamster BSR cells preincubated for 1 hr followed by mixing of cells measured after 24 hrs by inverted fluorescence microscope analysis; format: functional, organism-based
[4] = Selectivity index, ratio of CC50 for cytotoxicity against golden hamster BSR cells to EC50 for antirabies activity against Rabies virus infected in golden hamster BSR cells; format: toxicity, cell-based; conditions: read-out: Selectivity Index
[5] = Binding affinity to rabies recombinant GST-His-tagged G-glycoprotein protein (20 to 459 AA residues) expressed in Escherichia coli BL21 (DE3) cells assessed as Kd treated for 60 secs followed dissociation time of 120 secs by SPR analysis; design: species or system Lyssavirus rabies
In short: (§1)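 Biacore SPR with PBS-P as sample and running buffer. Target protein was amine-coupled to a CM5 chip in sodium acetate pH 4.0. Compound dilution series flowed at 30 μL/min, with 60 s contact and 120 s dissociation. Reference flow cell and blank cycle responses were subtracted.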

[6] = Acute toxicity in Kunming mouse assessed as lethal dose administered orally measured after 7 days; conditions: in vivo, 800 mg/kg, route po, time 7 day
In short: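 Female Kunming mice (20.0 ± 1.0 g), 6 per group, randomly assigned. Single oral dose of 0, 200, 400, 600 or 800 mg•kg−1, with ddH2O as control. Body weight, behaviour and survival monitored for 7 days.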

Lyssavirus rabies [7] = assay: Antirabies activity against rabies CVS infected in golden hamster BSR cells assessed as inhibition of viral growth at 25 uM treated 1 hr post infection measured after 23 hrs by measuring luciferase signal; format: functional, organism-based; conditions: time 24.0 hrs
Spike glycoprotein = Spike glycoprotein (Severe acute respiratory syndrome coronavirus 2, UniProt P0DTC2); assay: Binding affinity to SARS-CoV-2 spike protein assessed as Kd by SPR analysis
[8] = molecular target: Spike glycoprotein (Severe acute respiratory syndrome coronavirus 2) (UniProt P0DTC2); assay: Binding affinity to SARS-CoV-2 spike protein at 0.16 to 5 uM by SPR analysis; conditions: dose 0.16-5 µM, DDE = dose-dependent effect; in short: as §1

Structure (SMILES)	CC50 at 24 h [1]	CC50 (Huh-7)	Selectivity Index [2]	pEC50 (SARS-CoV-2)	pEC50 (Lyssavirus rabies [3])	selectivity ratio [4]	CC50 [1]	pKd [5]	LD50 at 168 h [6]	Activity (Lyssavirus rabies [7])	pKd (Spike glycoprotein)	Activity [8]
CC(C)/N=c1\cc2n(-c3ccc(F)cc3)c3ccccc3nc-2cc1Nc1ccc(Cl)cc1	223 µM	17 µM	0.6	4.53	5.40	55.6						
CC(C)/N=c1\cc2n(-c3ccc(Cl)cc3)c3ccccc3nc-2cc1Nc1ccc(F)cc1	281 µM	40.6 µM	2.8	4.84	5.34	61.7						
COc1ccc(-n2c3c/c(=N\C(C)C)c(Nc4ccccc4)cc-3nc3ccccc32)cn1	323 µM	< 10 µM		> 5.00	4.91	26.3						
CC(C)/N=c1\cc2n(-c3ccccc3)c3ccccc3nc-2cc1Nc1ccc(Cl)cc1		16.1 µM	>1.6	> 5.00	5.72	22.4	42.6 µM					
CCC/N=c1\cc2n(-c3ccc(OC)nc3)c3ccccc3nc-2cc1Nc1ccc(F)cc1		< 10 µM		> 5.00	5.85	76.4	107 µM					
CCC/N=c1\cc2n(-c3ccc(Cl)cc3)c3ccccc3nc-2cc1Nc1ccc(F)cc1		14.9 µM	1.5	4.99	5.78	32.6	54.5 µM					
COc1ccc(Nc2cc3nc4ccccc4n(-c4ccc(Cl)cc4)c-3c/c2=N\C(C)C)cn1		> 267 µM	>1.7	3.82	5.64	15.5	35.4 µM					
N=c1cc2n(-c3ccc(Cl)cc3)c3ccccc3nc-2cc1Nc1ccc(Cl)cc1					4.69	1.7	35.4 µM					
COc1ccc(Nc2cc3nc4ccccc4n(-c4ccc(Cl)cc4)c-3cc2=N)cc1		> 267 µM	>1.7	3.81	3.97	1						
CCC/N=c1\cc2n(-c3ccc(Cl)cc3)c3ccccc3nc-2cc1Nc1ccc(Cl)cc1	323 µM	107 µM	2.7	4.41	4.60	13						
CC(C)/N=c1\cc2n(-c3ccccc3)c3ccccc3nc-2cc1NCc1ccccc1		< 10 µM		> 5.00	5.85	76.4	107 µM					
COc1ccc(Nc2cc3nc4ccccc4n(-c4ccc(OC)nc4)c-3c/c2=N\C(C)C)cc1	323 µM	17.1 µM	>1.7	> 5.00	4.88	24.5						
CC(C)/N=c1\cc2n(-c3ccc(Cl)cc3)c3ccccc3nc-2cc1Nc1ccc(OC(F)(F)F)cc1		38.4 µM	3.8	5.00	5.75	182						
CC(C)/N=c1\cc2n(-c3ccc(F)cc3)c3ccccc3nc-2cc1Nc1ccc(F)cc1	314 µM	267 µM	3.3	4.09	5.64	134						
CC(C)/N=c1\cc2n(-c3ccccc3)c3ccccc3nc-2cc1Nc1ccccc1	323 µM	177 µM	10.2	4.76	4.97	30.1						
CC(C)/N=c1\cc2n(-c3ccc(Cl)cc3)c3ccccc3nc-2cc1Nc1ccccc1		154 µM	3.8	4.39	5.07	21.9	185 µM					
COc1ccc(-n2c3c/c(=N\C(C)C)c(Nc4cccc(F)c4)cc-3nc3ccccc32)cn1		88.9 µM	6.1	4.84	5.84	223		6.14	800 mg/kg	Active	5.60	Dde

Structure (SMILES)	CC50 at 24 h [1]	CC50 (Huh-7)	Selectivity Index [2]	pEC50 (SARS-CoV-2)	pEC50 (Lyssavirus rabies [3])	selectivity ratio [4]	CC50 [1]	pKd [5]	LD50 at 168 h [6]	Activity (Lyssavirus rabies [7])	pKd (Spike glycoprotein)	Activity [8]
CCC/N=c1\cc2n(-c3ccccc3)c3ccccc3nc-2cc1Nc1ccccc1		35.6 µM	>3.5	> 5.00	6.12	19	14.4 µM					
COc1ccc(-n2c3c/c(=N\C4CCC(OC)CC4)c(Nc4ccc(F)cc4)cc-3nc3ccccc32)cn1 (stereo not drawn)		51.3 µM	>5.1	> 5.00	5.59	33.1	84.4 µM					
CC(C)/N=c1\cc2n(-c3ccc(Cl)cc3)c3ccccc3nc-2cc1Nc1ccc(Cl)cc1 [CLOFAZIMINE]	323 µM	44.7 µM		5.00	5.64			6.55				
Fc1ccc(Nc2cc3nc4ccccc4n(-c4ccc(Cl)cc4)c-3c/c2=N\C2CC2)cc1		16.7 µM	1.2	4.87	5.16	47.1						
Clc1ccc(Nc2cc3nc4ccccc4n(-c4ccc(Cl)cc4)c-3c/c2=N\C2CC2)cc1		> 267 µM	>1.9	3.85	4.64	14.2						
CC(C)/N=c1\cc2n(-c3ccc(Cl)cc3)c3ccccc3nc-2cc1NCc1ccc(Cl)cc1		16.1 µM	1.3	4.91	6.12	123	93.1 µM					
COc1ccc(Nc2cc3nc4ccccc4n(-c4ccc(Cl)cc4)c-3cc2=N)c(OC)c1		16.6 µM	1	4.79	4.45	1						
COc1ccc(Nc2cc3nc4ccccc4n(-c4ccc(Cl)cc4)c-3c/c2=N\C(C)C)cc1		88.9 µM	5.4	4.78	5.16	19	130 µM					
COc1ccc(Nc2cc3nc4ccccc4n(-c4ccc(Cl)cc4)c-3c/c2=N\C(C)C)c(OC)c1		13.5 µM	>1.3	> 5.00	5.16	17.6	120 µM					
N=c1cc2n(-c3ccccc3)c3ccccc3nc-2cc1NCc1ccccc1	35.4 µM				4.45	1						
COc1ccc(Nc2cc3nc4ccccc4n(-c4ccccc4)c-3c/c2=N\C(C)C)cn1		22.7 µM	1.7	4.87	5.30	21.2	107 µM					
COc1ccc(-n2c3c/c(=N\C(C)C)c(Nc4ccc(F)cc4)cc-3nc3ccccc32)cn1	323 µM	88.9 µM	>8.9	> 5.00	5.85	229			800 mg/kg	Active		
N=c1cc2n(-c3ccc(Cl)cc3)c3ccccc3nc-2cc1Nc1ccccc1		< 10 µM		> 5.00	4.69	1.7	35.4 µM					
CC(C)/N=c1\cc2n(-c3ccccc3)c3ccccc3nc-2cc1NCc1ccc(F)cc1		29.6 µM	>2.9	> 5.00	5.72	9.1	17.3 µM					
COc1ccc(-n2c3c/c(=N\C(C)C)c(Nc4ccc(Cl)cc4)cc-3nc3ccccc32)cn1		51.3 µM	>5.1	> 5.00	5.30	21.3	107 µM					
COc1ccc(-n2c3c/c(=N\C4CC4)c(Nc4ccc(F)cc4)cc-3nc3ccccc32)cn1		88.9 µM	2.7	4.48	4.88	8.1	107 µM					
